Laboratory results taken from PMC6219704 (Cell chemical biology, 2018).

How the values were obtained:
[1] = test system: E. coli strains with A2503C, A2059G or A2059C in the 23S rRNA; assay: MIC against erythromycin-resistant strains with 23S rRNA mutations; type: cell-based, Escherichia coli; conditions: Table S2 (not available)
Summary of the method: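 Broth microdilution in Müller-Hinton broth with E. coli grown at 37°C. Test compounds started at 128 μM and were serially two-fold diluted, then halved again on adding bacteria to 2.5 × 10^4 CFU/well. Plates sealed and incubated overnight at 37°C. MIC taken as the lowest concentration preventing visible growth.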

[2] = molecular target: E. coli ribosomes on H-ns-PPP mRNA (Escherichia coli, UniProt P60723); assay: Toeprinting assay in fully reconstituted in vitro translation system; type: biochemical; conditions: 1-100 μM peptide, 100 μM thiostrepton; 15 min 37°C

| Structure (SMILES) | Change in MIC with 23S rRNA mutations versus wildtype (in words) [1] | Toeprint result (in words) [2] |
| --- | --- | --- |
| CC[C@H]1OC(=O)[C@H](C)[C@@H](O[C@H]2C[C@@](C)(OC)[C@@H](O)[C@H](C)O2)[C@H](C)[C@@H](O[C@@H]2O[C@H](C)C[C@H](N(C)C)[C@H]2O)[C@](C)(O)C[C@@H](C)C(=O)[C@H](C)[C@@H](O)[C@]1(C)O [erythromycin] | increased MIC |  |
| C=C(NC(=O)C(=C)NC(=O)c1csc(C2=N[C@@H]3c4csc(n4)[C@H]4NC(=O)c5csc(n5)[C@H]([C@](C)(O)[C@@H](C)O)NC(=O)[C@H]5CSC(=N5)/C(=C/C)NC(=O)[C@H]([C@@H](C)O)NC(=O)c5csc(n5)[C@]3(CC2)NC(=O)[C@H](C)NC(=O)C(=C)NC(=O)[C@H](C)NC(=O)[C@H]([C@@H](C)CC)N[C@@H]2C=Cc3c([C@H](C)O)cc(nc3[C@H]2O)C(=O)O[C@@H]4C)n1)C(N)=O [thiostrepton] |  | ribosomes can initiate at the AUG start codon but cannot translate further |
